The IC50 is the point on the concentration scale where inhibition reaches its midpoint.

Each structure is given as a SMILES string. Active and inactive are the calls of the source. No cut-off for these calls is given here.

Series [1] can be described thus: Cell cycle arrest in human MDA-MB-231 cells assessed as accumulation at G0/G1 phase at 4 uM after 24 hrs by propidium iodide staining based FACS analysis (reference value: 50.4 %). It is filed as functional. The method in brief:
(§1)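 MDA-MB-231 at 1×10^6 cells/well treated with 1, 2 or 4 µM for 24 h, with a DMSO control. Cells harvested by trypsin, washed with PBS and fixed in 70% ethanol for 30 min at 4 °C. Stained 15 min at room temperature in the dark with PI buffer containing Triton X and DNase-free RNase A. Analysed by flow cytometry; G0/G1, S and G2/M fractions quantified.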
A general note: Flow cytometry measures light scatter and fluorescence of single cells or particles in a stream.

Series [2] in a line: Cytotoxicity against human PC3 cells assessed as reduction in cell viability after 48 hrs by MTT assay. Particulars: PC-3, 48 h. It is filed as functional, cell-based. The method in brief:
(§2)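 Cells grown in DMEM or MEM with 10% FBS at 37 °C, 5% CO2. Seeded at 1×10^4 cells/well, incubated 48 h, then exposed to compound for 48 h with vehicle control. MTT (5 mg/mL stock) added for 4 h; formazan dissolved in DMSO, absorbance read at 570 nm. Preliminary screen at 50 µM. Compounds giving >50% inhibition were tested for dose-response curves; IC50 derived by linear regression of % inhibition versus concentration. Mean of three independent experiments in triplicate.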

Series [3] is described as follows: Cytotoxicity against human DU145 cells assessed as reduction in cell viability after 48 hrs by MTT assay. In kind it is functional, cell-based. To be noted: DU-145, 48 h. The method in brief:
as §2
On the technique in general: Tetrazolium assays rely on reduction of a dye to a coloured formazan, in cell work by metabolically active cells.

Series [4] can be described thus: Cytotoxicity against human MDA-MB-231 cells assessed as reduction in cell viability after 48 hrs by MTT assay. It is filed as functional, cell-based. To be noted: MDA-MB-231, 48 h. In a few lines: as §2
Series [5] in a line: Cytotoxicity against human MCF10A cells assessed as reduction in cell viability after 48 hrs by MTT assay. In kind it is toxicity, cell-based, MCF-10A. In a few lines: as §2
A short description of series [6]: Selectivity ratio of IC50 for human MCF10A cells to IC50 for […] cells. It is filed as ADME, cell-based, MCF-10A. To be noted: MCF10A cells versus 4TI cells, read-out: Ratio IC50.
A short description of series [7]: Selectivity ratio of IC50 for human MCF10A cells to IC50 for human A549 cells. It is filed as ADME, cell-based. To be noted: MCF10A cells versus A549 cells, read-out: Ratio IC50.
For series [8], the system named is MDA-MB-231. The experiment in a line: Inhibition of F-actin polymerization in human MDA-MB-231 cells assessed as decrease in protein extension at 1 to 4 uM after 12 hrs by rhodamine-phalloidin/hoechst […]-dual staining based confocal microscopic analysis. In kind it is cell-based. In a few lines: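 MDA-MB-231 cells (1×10^6/well) were grown on coverslips for 24 h, then exposed 12 h to 1, 2 and 4 μM. After a PBS wash and fixation in 4% paraformaldehyde, F-actin was stained with rhodamine-phalloidin and nuclei with Hoechst […]. Slides were mounted in anti-fade reagent and imaged by confocal microscopy (20× objective).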

Series [9] is described as follows: Cell cycle arrest in human MDA-MB-231 cells assessed as accumulation at G2/M phase at 4 uM after 24 hrs by propidium iodide staining based FACS analysis (reference value: 26 %). It is filed as functional. In a few lines:
as §1

In series [10] the test system is MDA-MB-231. The experiment in a line: Induction of apoptosis in human MDA-MB-231 cells assessed as cell membrane blebbing at 1 uM after 24 hrs by AO/EB-dual staining based fluorescent microscopic analysis. In kind it is functional. The method in brief: (§3)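 MDA-MB-231 plated at 1×10^6 cells/mL and treated at 1, 2 or 4 µM, with a DMSO control. Incubation time is given as 48 h in the methods and 24 h in the figure legend. AO and EB added at 10 µg/mL each. Cells viewed within 10 min by fluorescence microscopy (excitation 488 nm, emission 550 nm) at 200×.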

Series [11] has as its system MDA-MB-231. Briefly: Induction of apoptosis in human MDA-MB-231 cells assessed as destructive fragmentation of chromatin at 4 uM after 24 hrs by AO/EB-dual staining based fluorescent microscopic analysis. In kind it is functional, cell-based. In a few lines:
as §3

Series [12] deals with MDA-MB-231. Briefly: Induction of apoptosis in human MDA-MB-231 cells assessed as loss of mitochondrial membrane potential after 24 hrs by rhodamine-123 -based spectrofluorometric analysis. In kind it is functional, cell-based. In a few lines:
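MDA-MB-231 seeded at 5×10^5 cells/mL and allowed to adhere overnight, then treated at 1, 2 or 4 µM for 24 h. Cells collected by trypsin, washed, and stained with rhodamine-123 (10 µg/mL) in PBS for 30 min at room temperature. Cells washed twice and fluorescence read at excitation 480 nm, emission 530 nm. Mean ± SD of three independent experiments in triplicate.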

For series [13], the system named is MDA-MB-231. Briefly: Induction of apoptosis in human MDA-MB-231 cells assessed as loss of mitochondrial membrane potential at 1 uM after 24 hrs by rhodamine-123 -based spectrofluorometric analysis relative to control. It is filed as functional. The method in brief: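 MDA-MB-231 cells were plated at 5×10^5 cells/mL in 6-well plates, left to adhere overnight, then treated 24 h at 1, 2 and 4 μM. Cells were trypsinized, washed in PBS and loaded with rhodamine-123 (10 μg/mL) in PBS for 30 min at room temperature. After two PBS washes, fluorescence was read by spectrofluorometer (ex 480/em 530 nm). Loss is expressed against control; three independent experiments in triplicate.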

Series [14] concerns MDA-MB-231. The experiment in a line: Induction of apoptosis in human MDA-MB-231 cells assessed as increase in Bax expression after 24 hrs by Western blot analysis. It is filed as functional, cell-based. In a few lines:
(§4)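 MDA-MB-231 treated at 1, 2 or 4 µM for 24 h. Whole-cell extracts prepared in RIPA buffer. Blots probed with rabbit anti-caspase-3, anti-Bcl2 and anti-β-actin (1:1000) and anti-Bax (1:500), then HRP secondaries and ECL detection. Membranes stripped and reprobed. Bands quantified by densitometry as fold change versus control. Mean ± SEM, n=3.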
For orientation: In western blotting, separated proteins are transferred to a membrane and probed.

The test system of series [15] is MDA-MB-231. The experiment in a line: Induction of apoptosis in human MDA-MB-231 cells assessed as viable cells at 1 uM after 24 hrs by Annexin V-FITC/propidium iodide-staining based FACS analysis (reference value: 89.5 %). To be noted: MDA-MB-231, 24 h, read-out: Activity. In kind it is functional.
The subject of series [16] is MDA-MB-231. The experiment in a line: Induction of apoptosis in human MDA-MB-231 cells assessed as early apoptotic cells at 2 uM after 24 hrs by Annexin V-FITC/propidium iodide-staining based FACS analysis (reference value: 4.1 %). It is filed as functional.
Series [17] relates to MDA-MB-231. Briefly: Induction of apoptosis in human MDA-MB-231 cells assessed as necrotic cells at 4 uM after 24 hrs by Annexin V-FITC/propidium iodide-staining based FACS analysis (reference value: 2.8 %). In kind it is functional.
In series [18] the test system is MDA-MB-231. Briefly: Induction of apoptosis in human MDA-MB-231 cells assessed as early apoptotic cells after 24 hrs by Annexin V-FITC/propidium iodide-staining based FACS analysis. It is filed as functional, cell-based.
The subject of series [19] is MDA-MB-231. Briefly: Induction of apoptosis in human MDA-MB-231 cells assessed as increase in caspase-3 expression after 24 hrs by Western blot analysis. It is filed as functional, cell-based. In a few lines:
as §4

A short description of series [20]: Cytotoxicity against human A549 cells assessed as growth inhibition at 50 uM after 48 hrs by MTT assay relative to control. It is filed as functional. Particulars: A549, 48 h, read-out: GI. In a few lines: as §2
Series [21] can be described thus: Cytotoxicity against HGC cells assessed as growth inhibition at 50 uM after 48 hrs by MTT assay relative to control. In kind it is functional. Particulars: Homo sapiens, read-out: GI. The method in brief:
as §2

A short description of series [22]: Cell cycle arrest in human MDA-MB-231 cells assessed as accumulation at G2/M phase after 24 hrs by propidium iodide staining based FACS analysis. It is filed as functional. Particulars: in the assay text read “G0/G1” for “G2/M”. The method in brief: as §1
Series [23] can be described thus: Cell cycle arrest in human MDA-MB-231 cells assessed as after 24 hrs by propidium iodide staining based FACS analysis.

In the case of `CC(C)n1c(/C=C2/C(=O)Nc3ccc(Br)cc32)nc2ccccc21`, the Activity was 74.7% in [1]; 14.8% in series [9]; “Dose-dependent effect” with MDA-MB-231 [12]; 25.2% in the series with MDA-MB-231 [13]; “Dose-dependent effect” in the series on MDA-MB-231 [14]; 18.7% in the series on MDA-MB-231 [16]. Also, the Activity is 4.2% with MDA-MB-231 [17]; “Dose-dependent effect” in the series with MDA-MB-231 [18]; “Dose-dependent effect” in the series on MDA-MB-231 [19]; “Dose-dependent effect” in [22]; “Dose-dependent effect” in series [23]. The IC50 was 10.7 µM in [2], 7.5 µM in series [3] and 3.26 µM in series [4]. Further, in series [5], the IC50 at 48 h was determined as 56.9 µM. In addition, the selectivity ratio came out at 9.5 in series [6] and 6.5 in series [7]. Further, in the series with MDA-MB-231 [8], the inhibition result was “Active”. In addition, the result in the series with MDA-MB-231 [10] and with MDA-MB-231 [11] was Active. In addition, the viability at 1 µM in the series with MDA-MB-231 [15] is 83.3%. For the same molecule, the inhibition of growth at 50 µM in [20] and in [21] was over 50% each time.

The values are drawn from ChEMBL document CHEMBL3865824, “New (E)-1-alkyl-1H-benzo[d]imidazol-2-yl)methylene)indolin-2-ones: Synthesis, in vitro cytotoxicity evaluation and apoptosis inducing studies” (Eur J Med Chem, 2016).
